Like-named read-outs stand apart in the source and are kept apart here.
Legend:
[1] = system: TNF-α–induced IKKβ-mediated NF-κB activation; test: Dual luciferase assay-based screen of quinoxaline analogs; format: cell-based; conditions: relative to parent analog / 13-197
In short: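 Dual-luciferase NF-κB reporter screen of quinoxaline analogs against TNF-α–stimulated, IKKβ-mediated NF-κB activation. Two reference compounds, the parent quinoxaline and an allosteric IKKβ inhibitor, served as controls marking the ends of the activity range. n = 4, reported as average ± SEM. P values from a two-tailed Student's t test.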

MAP3K12 = conditions: cited from earlier work
p-IKKβ = p-IKKβ levels in MiaPaCa2 cells; format: cell-based; conditions: Homo sapiens, MIA PaCa-2, read-out: IC50 for reduction of p-IKKβ levels
NF-κB pathway proteins = test: Western blot of NF-κB pathway proteins in MiaPaCa2 cells, 6 h; format: cell-based, human; conditions: MiaPaCa2, 6h, dose-response
[2] = system: TNF-α–induced MAP3K1-IKKβ–mediated NF-κB activation; format: cell-based; conditions: MAP3K1-WT transfected HeLa, TNF-α 20 ng/mL, 6 h
[3] = system: T3M4 orthotopic pancreatic tumors; test: T3M4 orthotopic xenograft model; format: in vivo, athymic nude mice; conditions: 40 mg/kg, by mouth
[4] = Oral and intravenous dose pharmacokinetic studies in mice; conditions: mouse, in vivo
IKKβ [5] = target: T1, IKKβ (Homo sapiens, UniProt O14920); test: 10-point dose-response IKKβ kinase activity assay; format: biochemical
T1 sequence (O14920 1-756): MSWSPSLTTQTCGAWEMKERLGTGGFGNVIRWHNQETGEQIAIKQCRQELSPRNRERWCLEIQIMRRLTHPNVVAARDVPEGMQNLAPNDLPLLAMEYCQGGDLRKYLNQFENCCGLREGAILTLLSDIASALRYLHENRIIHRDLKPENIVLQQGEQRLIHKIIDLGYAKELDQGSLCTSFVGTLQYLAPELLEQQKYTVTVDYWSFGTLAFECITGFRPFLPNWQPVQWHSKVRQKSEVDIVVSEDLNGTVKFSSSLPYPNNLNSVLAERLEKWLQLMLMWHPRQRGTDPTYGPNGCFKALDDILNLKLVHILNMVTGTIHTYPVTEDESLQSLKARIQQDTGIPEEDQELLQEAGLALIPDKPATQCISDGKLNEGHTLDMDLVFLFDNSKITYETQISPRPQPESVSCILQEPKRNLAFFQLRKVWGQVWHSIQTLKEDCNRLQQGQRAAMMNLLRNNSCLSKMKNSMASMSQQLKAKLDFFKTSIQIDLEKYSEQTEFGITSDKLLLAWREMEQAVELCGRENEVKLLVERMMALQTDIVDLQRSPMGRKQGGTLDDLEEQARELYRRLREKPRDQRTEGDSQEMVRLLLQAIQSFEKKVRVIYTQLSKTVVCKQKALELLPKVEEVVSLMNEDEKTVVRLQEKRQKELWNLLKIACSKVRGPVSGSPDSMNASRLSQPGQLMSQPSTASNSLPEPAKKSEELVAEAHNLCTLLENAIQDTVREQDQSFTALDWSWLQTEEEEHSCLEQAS

[6] = system: 328 kinase-associated peptides that correspond to 254 kinases; test: KiNativ kinome profiling dose-response in PANC1 lysate; format: binding; conditions: PANC1 cell lysates, 1.25-10 μM
In short: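 KiNativ kinome profiling done as a dose-response in PANC1 cells. Test compound was used at 1.25, 2.5, 5, 7.5 and 10 μM. Each kinase inhibited was recorded at each concentration.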

IKKβ [7] = target: T1, IKKβ; test: KinomeSCAN binding to IKKβ
[8] = system: TNF-α–induced MAP3K1-IKKβ–mediated NF-κB activity; test: HeLa luciferase reporter under NF-κB response element; format: cell-based
MAP3K1-WT–induced p-IKKβ = test: Western blot of MAP3K1-WT transfected HeLa cells; format: cell-based
[9] = Metabolic stability in human liver S9 fraction; format: in vitro ADME

Structure (SMILES): Cn1cc(-c2cnc3ccc(NC(=O)Nc4ccc(Br)cc4)cc3n2)cn1 [analog 5]
- inhibition of TNF-α–induced IKKβ-mediated NF-κB activity (SAR screen) [1]: improved activity

Structure (SMILES): CC(C)n1nc(-c2cnc(N)c(OC(F)(F)F)c2)cc1C1[C@H]2CN(C3COC3)C[C@@H]12 (some centres unmarked) [DLK-In-1]
- Ki (MAP3K12): 3 nM

Structure (SMILES): Cn1cc(-c2cnc3ccc(NC(=O)Nc4ccc(F)c(Br)c4)cc3n2)cn1 [39-100]
- IC50 (p-IKKβ): 2300 ± 200 nM
- Bcl-xL levels (NF-κB pathway proteins): no change in Bcl-xL
- IκBα phosphorylation (NF-κB pathway proteins): inhibited IκBα phosphorylation in a dose-dependent manner
- inhibition of TNF-α–induced MAP3K1-IKKβ–mediated NF-κB activation [2]: inhibited
- Ki67 and CD31+ tumor cells vs vehicle [3]: reduced Ki67 and CD31^+ tumor cells
- p-IKKβ expression in tumors (IHC) vs vehicle [3]: reduced expression of p-IKKβ
- improvement in oral bioavailability over 13-197 [4]: ~12 fold
- in vitro IKKβ enzymatic inhibition (IKKβ [5]): inactive
- kinome selectivity [6]: selectively inhibits MAP3K1
- in vitro IKKβ binding (IKKβ [7]): did not bind
- in vitro IKKβ binding (IKKβ [7]; listed as IKAM-1): inactive
- inhibition of TNF-α–induced NF-κB reporter activity [8]: selectively inhibited
- MAP3K1-WT–induced p-IKKβ (MAP3K1-WT–induced p-IKKβ): inhibited
- improvement of t1/2 (stability) over 13-197 [9]: ~8 fold
- major metabolites ([9]; 2h post-incubation): demethylated, glucuronidated, and sulfated products

Structure (SMILES): Cn1cc(-c2cnc3ccc(NC(=O)Nc4ccccc4Br)cc3n2)cn1 [analog 13]
- inhibition of TNF-α–induced IKKβ-mediated NF-κB activity (SAR screen) [1]: reduced the activity

Structure (SMILES): Cn1cc(-c2cnc3ccc(NC(=O)Nc4cccc(Br)c4)cc3n2)cn1 [compound 12]
- Bcl-xL levels (NF-κB pathway proteins): no change in Bcl-xL
- IκBα phosphorylation (NF-κB pathway proteins): inhibited IκBα phosphorylation in a dose-dependent manner
- Mcl-1 levels (NF-κB pathway proteins): robust reduction in Mcl-1 levels
- inhibition of TNF-α–induced IKKβ-mediated NF-κB activity (SAR screen) [1]: further improved the activity
- improvement of t1/2 (stability) over 13-197 [9]: four-fold better
